Data set [1] can be described thus: Selectivity index, ratio of CC50 for human MT4 cells to EC50 for HIV1 3B. The class given is toxicity, cell-based. The note with it: read-out: Ratio CC50/EC50. The essentials:
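SI is CC50 in mock-infected MT-4 cells divided by EC50 against HIV-1 IIIB. Both come from the same 5-day MTT assay, with serial 5-fold dilutions in triplicate wells.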

The nature of data set [2]: Cytotoxicity against human MT4 cells after 5 days by MTT assay. It is filed as cell-based. The essentials:
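Mock-infected MT-4 cells at 6 × 10⁵ cells/mL received medium instead of virus, with serial 5-fold compound dilutions in triplicate. After 5 days, viability was read by MTT at 540 and 690 nm.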

In data set [3] the test system is Human immunodeficiency virus 2. In words: Antiviral activity against HIV2 ROD infected in human MT4 cells assessed as inhibition of virus-induced cytopathic effect after 5 days by MTT assay. It is filed as functional, organism-based. As to conditions: Human immunodeficiency virus 2, ISOLATE ROD, MT4, 120 h. Summed up: (§1)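 MT-4 cells, spun 5 min at 220 g, resuspended at 6 × 10⁵ cells/mL, infected with virus stock at 100-300 CCID50. Serial 5-fold compound dilutions were added at the start, in triplicate wells. After 5 days, viability was read by MTT reduction at 540 and 690 nm.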

Data set [4] has as its system Human immunodeficiency virus 1. The data set can be described thus: Antiviral activity against HIV1 RES056 expressing RT K103N/Y181C mutant infected in human MT4 cells assessed as inhibition of virus-induced cytopathic effect after 5 days by MTT assay. The note with it: Human immunodeficiency virus 1, RES056, MT4, 120 h. The class given is functional, organism-based. The essentials: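 MT-4 cells, exponentially growing, spun 5 min at 220 g and resuspended at 6 × 10⁵ cells/mL, then infected with 100-300 CCID₅₀ virus stock. Serial 5-fold compound dilutions were added from 10× stocks, in triplicate alongside mock-infected wells. Viability was read by MTT at 540 and 690 nm. EC₅₀ is the concentration giving 50% protection from cytopathic effect, using median OD of three wells.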

The test system of data set [5] is Human immunodeficiency virus 1. The data set can be described thus: Antiviral activity against HIV1 3B infected in human MT4 cells assessed as inhibition of virus-induced cytopathic effect after 5 days by MTT assay. It is filed as functional, organism-based. As to conditions: Human immunodeficiency virus 1, 3B, MT4, 120 h. Summed up:
as §1

The target of data set [6] is Human immunodeficiency virus type 1 reverse transcriptase (Human immunodeficiency virus 1, UniProt Q72547). In words: Inhibition of recombinant wild type HIV1 RT using poly(rA)/oligo(dT)16 as template after 40 mins by spectrofluorometric analysis.
The subject of data set [7] is Human immunodeficiency virus 1. In words: Ratio of nevirapine EC50 to compound EC50 for HIV1 3B. It is filed as functional.
Data set [8] concerns Human immunodeficiency virus 1. The data set can be described thus: Ratio of delavirdine EC50 to compound EC50 for HIV1 3B. The class given is functional.
For data set [9], the target named is Human immunodeficiency virus type 1 reverse transcriptase (Human immunodeficiency virus 1, UniProt Q72547, K103N/Y181C). In words: Inhibition of HIV RT K103N/Y181C mutant by cell based assay. The essentials: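 Serial 5-fold compound dilutions in triplicate wells, with parallel mock-infected wells. After 5 days, viability was read by MTT reduction at 540 and 690 nm. The median OD of three wells gave EC₅₀, the concentration giving 50% protection from viral cytopathic effect.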

Molecules are shown by their SMILES. Where only a bound is given, the exact number is not on record here.

The source of these data is ChEMBL document CHEMBL2401620, “Molecular design, synthesis and biological evaluation of BP-O-DAPY and O-DAPY derivatives as non-nucleoside HIV-1 reverse transcriptase inhibitors” (Eur J Med Chem, 2013).

Take `Cc1ccc(C(=O)c2cc(Cl)ccc2Oc2ccnc(Nc3ccc(C#N)cc3)n2)cc1`: the selectivity ratio in [1] is < 1. In addition, the CC50 at 120 h in data set [2] was 1.71 µM. Besides, the EC50 in [3], in [4] and in data set [5] was > 1.71 µM throughout.
Consider `Cc1cc(C)cc(C(=O)c2cc(Cl)ccc2Oc2ccnc(Nc3ccc(C#N)cc3)n2)c1`, for which the IC50 in data set [6] was 3.22 µM. The selectivity ratio in [1] worked out at 36. The CC50 at 120 h in [2] worked out at 28.8 µM. In addition, the values for the EC50 in [3], in data set [4] and in data set [5] were > 28.8 µM, > 28.8 µM and 0.79 µM, respectively.
In the case of `Cc1ccccc1C(=O)c1cc(Cl)ccc1Oc1ccnc(Nc2ccc(C#N)cc2)n1`, in data set [6], the IC50 amounted to 3.45 µM. Further, the selectivity ratio in data set [1] amounted to 21. For the same compound, the midpoint of cytotoxicity in data set [2], the CC50 at 120 h, lay at 28.8 µM. Besides, the EC50 was > 28.8 µM in [3], > 28.8 µM in data set [4] and 1.36 µM in [5].
As for `COc1ccc(C(=O)c2ccccc2)c(Oc2ccnc(Nc3ccc(C#N)cc3)n2)c1`, in [1], the selectivity ratio is < 1. This compound also showed a CC50 at 120 h in data set [2] of 0.76 µM. The EC50 in [3], in data set [4] and in data set [5] was > 0.76 µM each time.
Turning to `N#Cc1ccc(Nc2nccc(Oc3ccc(C(=O)c4ccc(O)cc4)cc3)n2)cc1`, in [6], the IC50 is 7.13 µM. In [1], the selectivity ratio amounted to 7. Also, in data set [2], the CC50 at 120 h was 19.4 µM. Further, the EC50 in data set [3] was > 19.4 µM; in data set [4] it was > 19.4 µM; in data set [5] it was 2.72 µM.
In the case of `N#Cc1ccc(Nc2nccc(Oc3ccc(OCc4ccccc4)cc3)n2)cc1`, the IC50 in data set [6] came to 31 µM. The selectivity ratio in data set [1] is > 7. The CC50 at 120 h in data set [2] was > 317 µM. The EC50 in [3] is > 317 µM; in data set [4], > 317 µM; in data set [5], 46.1 µM.
Consider `COCCc1ccc(Oc2ccnc(Nc3ccc(C#N)cc3)n2)cc1`, for which the IC50 in data set [6] was determined as 2.69 µM. Besides, the selectivity ratio in data set [1] amounted to 359. In data set [2], this compound gave a CC50 at 120 h of 93.2 µM. Further, the EC50 in data set [3] is ≥ 46.2 µM; in [4], ≥ 93.2 µM; in data set [5], 0.26 µM.
As to `Cc1ccc(C(=O)c2cc(Cl)ccc2Oc2cc(C)nc(Nc3ccc(C#N)cc3)n2)cc1`, in data set [1], the selectivity ratio was < 1. For the same compound, in data set [2], the CC50 at 120 h came to 26.6 µM. For the same compound, the EC50 in data set [3], in [4] and in data set [5] was > 26.6 µM throughout.
Turning to `Cc1cc(C)cc(C(=O)c2cc(Cl)ccc2Oc2cc(C)nc(Nc3ccc(C#N)cc3)n2)c1`, the selectivity ratio in [1] was < 1. This compound also yielded a CC50 at 120 h in [2] of 37.1 µM. Besides, the EC50 in data set [3], in data set [4] and in [5] was > 37.1 µM in each case.
In the case of `Cc1cc(Oc2ccc(Cl)cc2C(=O)c2ccccc2C)nc(Nc2ccc(C#N)cc2)n1`, in [1], the selectivity ratio is < 1. The CC50 at 120 h in data set [2] is 4.24 µM. Also, the EC50 in [3], in data set [4] and in data set [5] was > 4.24 µM throughout.
Turning to `COc1ccc(C(=O)c2ccccc2)c(Oc2cc(C)nc(Nc3ccc(C#N)cc3)n2)c1`, the selectivity ratio in data set [1] was < 1. The compound further yielded a CC50 at 120 h in [2] of 4.9 µM. Further, the EC50 in data set [3], in data set [4] and in [5] was > 4.9 µM throughout.
With `Cc1cc(Oc2ccc(C(=O)c3ccc(O)cc3)cc2)nc(Nc2ccc(C#N)cc2)n1`, the IC50 in data set [6] was 16.9 µM. For the same compound, in [1], the selectivity ratio is ≤ 6. Also, in data set [2], the CC50 at 120 h was 32 µM. Besides, the results for the EC50 in data set [3], in [4] and in data set [5] were > 32 µM, > 32 µM and ≥ 5.18 µM, respectively.
Take `Cc1cc(Oc2ccc(OCc3ccccc3)cc2)nc(Nc2ccc(C#N)cc2)n1`: the IC50 in [6] was determined as 17.4 µM. In addition, in [1], the selectivity ratio amounted to 6. In [2], the CC50 at 120 h worked out at 27.7 µM. Further, the EC50 was > 27.7 µM in data set [3], > 27.7 µM in [4] and 4.31 µM in data set [5].
As for `COCCc1ccc(Oc2cc(C)nc(Nc3ccc(C#N)cc3)n2)cc1`, the IC50 in [6] came to 11.6 µM. The selectivity ratio in data set [1] was determined as 18. For the same compound, half-maximal cytotoxicity in data set [2] (CC50 at 120 h) was put at 13.8 µM. The EC50 in [3] was > 13.8 µM; in data set [4], > 13.8 µM; in data set [5], 0.79 µM.
With `Cc1ccc(C(=O)c2cc(Cl)ccc2Oc2nc(Nc3ccc(C#N)cc3)ncc2C)cc1`, the selectivity ratio in [1] is < 1. Also, the CC50 at 120 h in data set [2] is ≥ 0.83 µM. Further, the EC50 was > 0.83 µM in data set [3], > 0.83 µM in [4] and 3.79 µM in [5].
`Cc1cc(C)cc(C(=O)c2cc(Cl)ccc2Oc2nc(Nc3ccc(C#N)cc3)ncc2C)c1`: in data set [6], the IC50 was 3.06 µM. Further, the selectivity ratio in data set [1] was found to be 9. Further, it took 13.4 µM to reach half-maximal cytotoxicity in [2] (CC50 at 120 h). In addition, the EC50 in data set [3] is > 13.4 µM; in data set [4], > 13.4 µM; in [5], 1.48 µM.
`Cc1ccccc1C(=O)c1cc(Cl)ccc1Oc1nc(Nc2ccc(C#N)cc2)ncc1C`: the IC50 in data set [6] is 5.23 µM. For the same compound, the selectivity ratio in [1] stood at 22. For the same compound, the CC50 at 120 h in data set [2] came out at 24.2 µM. Moreover, the values for the EC50 in [3], in data set [4] and in data set [5] were > 24.2 µM, > 24.2 µM and 1.09 µM, respectively.
For the compound `COc1ccc(C(=O)c2ccccc2)c(Oc2nc(Nc3ccc(C#N)cc3)ncc2C)c1`, in data set [1], the selectivity ratio is ≤ 2. This compound gave a CC50 at 120 h in [2] of 7.42 µM. Further, the EC50 was > 7.42 µM in data set [3], > 7.42 µM in [4] and ≥ 3.51 µM in data set [5].
For `Cc1cnc(Nc2ccc(C#N)cc2)nc1Oc1ccc(C(=O)c2ccc(O)cc2)cc1`, in [6], the IC50 was 5.21 µM. In addition, the selectivity ratio in data set [1] is > 82. The CC50 at 120 h in [2] is > 296 µM. The EC50 is > 296 µM in data set [3], > 296 µM in data set [4] and 3.61 µM in data set [5].
For `Cc1cnc(Nc2ccc(C#N)cc2)nc1Oc1ccc(OCc2ccccc2)cc1`, in data set [1], the selectivity ratio was 29. Moreover, the CC50 at 120 h in data set [2] came to 170 µM. The EC50 in data set [3], in data set [4] and in data set [5] was > 170 µM each time.
As to `COCCc1ccc(Oc2nc(Nc3ccc(C#N)cc3)ncc2C)cc1`, the “Ratio EC50” value in [7] and in [8] was 1.8 each time. Moreover, the IC50 in data set [6] was 1.27 µM. Moreover, the selectivity ratio in [1] is > 6260. For the same compound, in data set [2], the CC50 at 120 h was > 347 µM. Also, the EC50 in [3] is > 347 µM; in [4], > 347 µM; in data set [5], 0.06 µM.
For `CC(C)Nc1cccnc1N1CCN(C(=O)c2cc3cc(NS(C)(=O)=O)ccc3[nH]2)CC1` [DELAVIRDINE], the CC50 at 120 h in data set [2] was > 36.2 µM. Further, the EC50 in [3] was > 36.2 µM; in data set [4], > 36.2 µM; in data set [5] it was 0.11 µM.
Turning to `O=C1Nc2ccc(Cl)cc2[C@@](C#CC2CC2)(C(F)(F)F)O1` [EFAVIRENZ], the CC50 at 120 h in data set [2] is > 6.34 µM. Further, the results for the EC50 in [3] and in data set [5] were > 6.34 µM and 0.01 µM, respectively.
Turning to `Cc1ccnc2c1NC(=O)c1cccnc1N2C1CC1` [NEVIRAPINE], the CC50 at 120 h in [2] is > 15 µM. Further, the EC50 in [3] is > 15 µM; in [4] it was 5.12 µM.
On to `Cc1cc(/C=C/C#N)cc(C)c1Nc1ccnc(Nc2ccc(C#N)cc2)n1` [RILPIVIRINE], for which the EC50 in data set [9] came to 0.0008 µM.
As to `Cc1cn([C@H]2C[C@H](N=[N+]=[N-])[C@@H](CO)O2)c(=O)[nH]c1=O` [ZIDOVUDINE], the selectivity ratio in data set [1] was > 14400. Besides, in [2], the half-maximal cytotoxic concentration (CC50) at 120 h was > 93.5 µM. Besides, the EC50 in data set [3], in [4] and in data set [5] was 0.01 µM in each case.
